Molecular target: T1, Protein cereblon/3-hydroxy-3-methylglutaryl-coenzyme A reductase (Cricetulus griseus, UniProt P00347+G3H338)
T1 sequence (P00347 whole entry): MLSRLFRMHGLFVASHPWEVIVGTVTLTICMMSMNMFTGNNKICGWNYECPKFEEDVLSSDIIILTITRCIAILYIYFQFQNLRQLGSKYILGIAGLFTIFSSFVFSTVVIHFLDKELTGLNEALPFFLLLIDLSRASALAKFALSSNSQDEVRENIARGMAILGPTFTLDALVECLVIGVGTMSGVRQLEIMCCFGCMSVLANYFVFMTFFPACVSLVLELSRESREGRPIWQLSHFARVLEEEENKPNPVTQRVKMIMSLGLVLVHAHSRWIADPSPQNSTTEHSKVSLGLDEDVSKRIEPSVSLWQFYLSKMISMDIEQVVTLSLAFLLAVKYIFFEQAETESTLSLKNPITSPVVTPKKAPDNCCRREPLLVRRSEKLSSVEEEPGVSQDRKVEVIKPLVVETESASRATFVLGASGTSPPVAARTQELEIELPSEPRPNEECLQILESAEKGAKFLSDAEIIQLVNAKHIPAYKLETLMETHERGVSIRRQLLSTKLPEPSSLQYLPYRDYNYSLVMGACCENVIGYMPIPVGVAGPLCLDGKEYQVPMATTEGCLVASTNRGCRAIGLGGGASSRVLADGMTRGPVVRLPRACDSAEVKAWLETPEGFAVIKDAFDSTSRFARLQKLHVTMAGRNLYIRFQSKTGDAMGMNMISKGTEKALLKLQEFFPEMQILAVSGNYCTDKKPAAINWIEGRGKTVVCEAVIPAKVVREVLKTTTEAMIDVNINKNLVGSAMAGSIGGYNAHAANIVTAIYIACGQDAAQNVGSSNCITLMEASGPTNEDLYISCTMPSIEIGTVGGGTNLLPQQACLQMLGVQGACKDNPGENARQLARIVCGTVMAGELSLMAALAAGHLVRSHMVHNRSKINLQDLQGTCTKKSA
T1 sequence (G3H338 whole entry): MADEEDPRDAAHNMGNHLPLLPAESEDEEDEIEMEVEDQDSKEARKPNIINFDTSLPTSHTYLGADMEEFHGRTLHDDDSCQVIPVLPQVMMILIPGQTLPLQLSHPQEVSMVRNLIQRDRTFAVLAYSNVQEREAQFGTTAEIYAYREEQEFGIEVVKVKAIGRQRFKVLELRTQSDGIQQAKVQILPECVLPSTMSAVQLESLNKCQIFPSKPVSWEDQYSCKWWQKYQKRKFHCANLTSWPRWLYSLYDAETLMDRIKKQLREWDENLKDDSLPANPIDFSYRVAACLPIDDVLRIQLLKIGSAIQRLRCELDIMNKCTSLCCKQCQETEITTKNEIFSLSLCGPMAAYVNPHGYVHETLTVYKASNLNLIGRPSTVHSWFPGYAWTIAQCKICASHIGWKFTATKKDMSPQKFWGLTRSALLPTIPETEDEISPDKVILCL
Experiment: Protac activity at CRBN/HMGCR in Insig-1/Insig-2 deficient Chinese hamster SRD15 cells assessed as induction of HMGCR degradation after 16 hrs by immunoblotting analysis
Procedure, shortened: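 SRD15 cells treated with compound at varying concentrations for 16 h, final DMSO ≤0.1%; RIPA lysates (Lowry protein) immunoblotted for HMGCR, densitometry normalized to actin, DMSO set to 1; DC50 = concentration giving 50% loss versus DMSO, fitted to dose-response curve, mean of 3 independent experiments.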

SMILES	DC50
CC(C)c1c(C(=O)Nc2ccccc2)c(-c2cccc(OCCCc3cn(CCCCCCOCCCc4cccc5c4CN(C4CCC(=O)NC4=O)C5=O)nn3)c2)c(-c2ccc(F)cc2)n1CC[C@@H](O)C[C@@H](O)CC(=O)O (stereo partly drawn)	500 nM
CC(C)c1c(C(=O)Nc2ccccc2)c(-c2cccc(OCCCc3cn(CCCCCCOCC#Cc4cccc5c4CN(C4CCC(=O)NC4=O)C5=O)nn3)c2)c(-c2ccc(F)cc2)n1CC[C@@H](O)C[C@@H](O)CC(=O)O (stereo partly drawn)	200 nM
CC(C)c1c(C(=O)Nc2ccccc2)c(-c2cccc(OCCCc3cn(CCCCOCCCc4cccc5c4CN(C4CCC(=O)NC4=O)C5=O)nn3)c2)c(-c2ccc(F)cc2)n1CC[C@@H](O)C[C@@H](O)CC(=O)O (stereo partly drawn)	> 3000 nM
CC(C)c1c(C(=O)Nc2ccccc2)c(-c2cccc(OCCCCc3cn(CCOCCOCCOCCNc4ccc5c(c4)C(=O)N(C4CCC(=O)NC4=O)C5=O)nn3)c2)c(-c2ccc(F)cc2)n1CC[C@@H](O)C[C@@H](O)CC(=O)O (stereo partly drawn)	> 3000 nM
CC(C)c1c(C(=O)Nc2ccccc2)c(-c2cccc(OCCCCc3cn(CCOCCOCCOCCNc4cccc5c4C(=O)N(C4CCC(=O)NC4=O)C5=O)nn3)c2)c(-c2ccc(F)cc2)n1CC[C@@H](O)C[C@@H](O)CC(=O)O (stereo partly drawn)	> 3000 nM
CC(C)c1c(C(=O)Nc2ccccc2)c(-c2cccc(OCCCCCc3cn(CCOCCOCCNc4cccc5c4C(=O)N(C4CCC(=O)NC4=O)C5=O)nn3)c2)c(-c2ccc(F)cc2)n1CC[C@@H](O)C[C@@H](O)CC(=O)O (stereo partly drawn)	> 3000 nM
CC(C)c1c(C(=O)Nc2ccccc2)c(-c2cccc(OCCCc3cn(CCOCC#Cc4cccc5c4CN(C4CCC(=O)NC4=O)C5=O)nn3)c2)c(-c2ccc(F)cc2)n1CC[C@@H](O)C[C@@H](O)CC(=O)O (stereo partly drawn)	> 3000 nM
CC(C)c1c(C(=O)Nc2ccccc2)c(-c2cccc(OCCCCc3cn(CCOCCOCCNc4cccc5c4C(=O)N(C4CCC(=O)NC4=O)C5=O)nn3)c2)c(-c2ccc(F)cc2)n1CC[C@@H](O)C[C@@H](O)CC(=O)O (stereo partly drawn)	> 3000 nM
CC(C)c1c(C(=O)Nc2ccccc2)c(-c2cccc(OCCCCCCc3cn(CCCCCCCNc4cccc5c4C(=O)N(C4CCC(=O)NC4=O)C5=O)nn3)c2)c(-c2ccc(F)cc2)n1CC[C@@H](O)C[C@@H](O)CC(=O)O (stereo partly drawn)	300 nM
CC(C)c1c(C(=O)Nc2ccccc2)c(-c2cccc(OCCCc3cn(CCOCCOCCOCCNc4ccc5c(c4)C(=O)N(C4CCC(=O)NC4=O)C5=O)nn3)c2)c(-c2ccc(F)cc2)n1CC[C@@H](O)C[C@@H](O)CC(=O)O (stereo partly drawn)	> 3000 nM
CC(C)c1c(C(=O)Nc2ccccc2)c(-c2cccc(OCCCCCc3cn(CCOCCOCCOCCOCCNc4ccc5c(c4)C(=O)N(C4CCC(=O)NC4=O)C5=O)nn3)c2)c(-c2ccc(F)cc2)n1CC[C@@H](O)C[C@@H](O)CC(=O)O (stereo partly drawn)	> 3000 nM
CC(C)c1c(C(=O)Nc2ccccc2)c(-c2cccc(OCCCc3cn(CCCCOCC#Cc4cccc5c4CN(C4CCC(=O)NC4=O)C5=O)nn3)c2)c(-c2ccc(F)cc2)n1CC[C@@H](O)C[C@@H](O)CC(=O)O (stereo partly drawn)	> 3000 nM
CC(C)c1c(C(=O)Nc2ccccc2)c(-c2cccc(OCCCCCc3cn(CCOCCOCCOCCOCCOCCNc4cccc5c4C(=O)N(C4CCC(=O)NC4=O)C5=O)nn3)c2)c(-c2ccc(F)cc2)n1CC[C@@H](O)C[C@@H](O)CC(=O)O (stereo partly drawn)	600 nM
CC(C)c1c(C(=O)Nc2ccccc2)c(-c2cccc(OCCCCCc3cn(CCOCCOCCOCCOCCNc4cccc5c4C(=O)N(C4CCC(=O)NC4=O)C5=O)nn3)c2)c(-c2ccc(F)cc2)n1CC[C@@H](O)C[C@@H](O)CC(=O)O (stereo partly drawn)	500 nM
CC(C)c1c(C(=O)Nc2ccccc2)c(-c2cccc(OCCCCCc3cn(CCOCCOCCOCCNc4cccc5c4C(=O)N(C4CCC(=O)NC4=O)C5=O)nn3)c2)c(-c2ccc(F)cc2)n1CC[C@@H](O)C[C@@H](O)CC(=O)O (stereo partly drawn)	1800 nM
CC(C)c1c(C(=O)Nc2ccccc2)c(-c2cccc(OCCCCc3cn(CCOCCOCCOCCOCCNc4cccc5c4C(=O)N(C4CCC(=O)NC4=O)C5=O)nn3)c2)c(-c2ccc(F)cc2)n1CC[C@@H](O)C[C@@H](O)CC(=O)O (stereo partly drawn)	400 nM
CC(C)c1c(C(=O)Nc2ccccc2)c(-c2cccc(OCCCCc3cn(CCOCCOCCOCCOCCOCCNc4cccc5c4C(=O)N(C4CCC(=O)NC4=O)C5=O)nn3)c2)c(-c2ccc(F)cc2)n1CC[C@@H](O)C[C@@H](O)CC(=O)O (stereo partly drawn)	> 3000 nM

SMILES	DC50
CC(C)c1c(C(=O)Nc2ccccc2)c(-c2cccc(OCCCc3cn(CCCCCOCC#Cc4cccc5c4CN(C4CCC(=O)NC4=O)C5=O)nn3)c2)c(-c2ccc(F)cc2)n1CC[C@@H](O)C[C@@H](O)CC(=O)O (stereo partly drawn)	300 nM
CC(C)c1c(C(=O)Nc2ccccc2)c(-c2cccc(OCCCc3cn(CCCOCC#Cc4cccc5c4CN(C4CCC(=O)NC4=O)C5=O)nn3)c2)c(-c2ccc(F)cc2)n1CC[C@@H](O)C[C@@H](O)CC(=O)O (stereo partly drawn)	> 3000 nM
CC(C)c1c(C(=O)Nc2ccccc2)c(-c2cccc(OCCCc3cn(CCCCCCCOCCCc4cccc5c4CN(C4CCC(=O)NC4=O)C5=O)nn3)c2)c(-c2ccc(F)cc2)n1CC[C@@H](O)C[C@@H](O)CC(=O)O (stereo partly drawn)	600 nM
CC(C)c1c(C(=O)Nc2ccccc2)c(-c2cccc(OCCCCc3cn(CCOCCOCCOCCOCCNc4ccc5c(c4)C(=O)N(C4CCC(=O)NC4=O)C5=O)nn3)c2)c(-c2ccc(F)cc2)n1CC[C@@H](O)C[C@@H](O)CC(=O)O (stereo partly drawn)	> 3000 nM
CC(C)c1c(C(=O)Nc2ccccc2)c(-c2cccc(OCCCc3cn(CCOCCOCCNc4cccc5c4C(=O)N(C4CCC(=O)NC4=O)C5=O)nn3)c2)c(-c2ccc(F)cc2)n1CC[C@@H](O)C[C@@H](O)CC(=O)O (stereo partly drawn)	> 3000 nM
CC(C)c1c(C(=O)Nc2ccccc2)c(-c2cccc(OCCCCCc3cn(CCOCCOCCOCCNc4ccc5c(c4)C(=O)N(C4CCC(=O)NC4=O)C5=O)nn3)c2)c(-c2ccc(F)cc2)n1CC[C@@H](O)C[C@@H](O)CC(=O)O (stereo partly drawn)	> 3000 nM
CC(C)c1c(C(=O)Nc2ccccc2)c(-c2cccc(OCCCc3cn(CCCCCCCOCC#Cc4cccc5c4CN(C4CCC(=O)NC4=O)C5=O)nn3)c2)c(-c2ccc(F)cc2)n1CC[C@@H](O)C[C@@H](O)CC(=O)O (stereo partly drawn)	700 nM
CC(C)c1c(C(=O)Nc2ccccc2)c(-c2cccc(OCCCc3cn(CCOCCOCCOCCNc4cccc5c4C(=O)N(C4CCC(=O)NC4=O)C5=O)nn3)c2)c(-c2ccc(F)cc2)n1CC[C@@H](O)C[C@@H](O)CC(=O)O (stereo partly drawn)	> 3000 nM
CC(C)c1c(C(=O)Nc2ccccc2)c(-c2cccc(OCCCc3cn(CCOCCOCCOCCOCCOCCNc4cccc5c4C(=O)N(C4CCC(=O)NC4=O)C5=O)nn3)c2)c(-c2ccc(F)cc2)n1CC[C@@H](O)C[C@@H](O)CC(=O)O (stereo partly drawn)	200 nM
CC(C)c1c(C(=O)Nc2ccccc2)c(-c2cccc(OCCCc3cn(CCOCCNc4cccc5c4C(=O)N(C4CCC(=O)NC4=O)C5=O)nn3)c2)c(-c2ccc(F)cc2)n1CC[C@@H](O)C[C@@H](O)CC(=O)O (stereo partly drawn)	> 3000 nM
CC(C)c1c(C(=O)Nc2ccccc2)c(-c2cccc(OCCCc3cn(CCOCCCc4cccc5c4CN(C4CCC(=O)NC4=O)C5=O)nn3)c2)c(-c2ccc(F)cc2)n1CC[C@@H](O)C[C@@H](O)CC(=O)O (stereo partly drawn)	> 3000 nM
CC(C)c1c(C(=O)Nc2ccccc2)c(-c2cccc(OCCCCc3cn(CCOCCNc4cccc5c4C(=O)N(C4CCC(=O)NC4=O)C5=O)nn3)c2)c(-c2ccc(F)cc2)n1CC[C@@H](O)C[C@@H](O)CC(=O)O (stereo partly drawn)	> 3000 nM
CCN1C(=O)CCC(N2C(=O)c3cccc(NCCOCCOCCOCCOCCn4cc(CCCOc5cccc(-c6c(C(=O)Nc7ccccc7)c(C(C)C)n(CC[C@@H](O)C[C@@H](O)CC(=O)O)c6-c6ccc(F)cc6)c5)nn4)c3C2=O)C1=O (stereo partly drawn)	> 3000 nM
CC(C)c1c(C(=O)Nc2ccccc2)c(-c2cccc(OCCCCCc3cn(CCOCCNc4cccc5c4C(=O)N(C4CCC(=O)NC4=O)C5=O)nn3)c2)c(-c2ccc(F)cc2)n1CC[C@@H](O)C[C@@H](O)CC(=O)O (stereo partly drawn)	3000 nM
CC(C)c1c(C(=O)Nc2ccccc2)c(-c2cccc(OCCCc3cn(CCCCCOCCCc4cccc5c4CN(C4CCC(=O)NC4=O)C5=O)nn3)c2)c(-c2ccc(F)cc2)n1CC[C@@H](O)C[C@@H](O)CC(=O)O (stereo partly drawn)	2300 nM
CC(C)c1c(C(=O)Nc2ccccc2)c(-c2cccc(OCCCCCCCc3cn(CCCCCCCNc4cccc5c4C(=O)N(C4CCC(=O)NC4=O)C5=O)nn3)c2)c(-c2ccc(F)cc2)n1CC[C@@H](O)C[C@@H](O)CC(=O)O (stereo partly drawn)	500 nM
